CSN deneddyl inh = CSN deneddylation inhibition. Q92905. Purified CSN, SCF-Nedd8-OG deneddylation, fluorescence polarization. inhibition, % at 12.5 µM. 360,000 tested, 0.38% active;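 active = pattern-corrected inhibition above about 35%, with an unprinted fluorescence ratio check between 0.5 and 1.5, limit read from the data, passing the limit was not always enough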;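 also: 0% = enzyme with substrate and 100% = substrate without enzyme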
Target sequence (Q92905 whole entry, looked up, one chain of several): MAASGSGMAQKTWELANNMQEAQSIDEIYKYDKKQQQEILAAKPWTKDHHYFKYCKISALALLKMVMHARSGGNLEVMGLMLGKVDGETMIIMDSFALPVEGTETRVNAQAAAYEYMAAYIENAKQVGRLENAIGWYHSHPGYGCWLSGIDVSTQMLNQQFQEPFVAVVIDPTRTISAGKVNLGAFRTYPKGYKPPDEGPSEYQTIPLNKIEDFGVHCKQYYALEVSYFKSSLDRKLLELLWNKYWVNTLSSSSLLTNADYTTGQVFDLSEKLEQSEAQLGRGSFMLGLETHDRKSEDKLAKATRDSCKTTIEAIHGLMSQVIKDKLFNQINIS
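Assay system: purified human Csn5 enzyme expressed in HEK293T cells; measure: % inhibition; also added: SCFSkp2-Nedd8OG substrate at 10 nM final; technique: fluorescence polarization; times: reaction 90 min, room temperature; medium: Tris buffer pH 7.5, NaCl, DTT, Tween-20, trehalose, ovalbumin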
IDE cell activ = boosts human insulin-degrading enzyme activity in HEK cells; FAbeta-B cleavage, fluorescence polarization; 0% vehicle, 100% cell-free pure enzyme wells; activation, % at 5.96 µM; 340,000 tested, 0.073% active;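 active = activation above the mean of all tested compounds plus 3 SD, set per screening campaign, cut at about 17% in these data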
TPT1 inh = C. albicans TPT1 enzyme inhibition; recombinant caTPT1, FP RNA substrate dephosphorylation; inhibition, % at 5 µM; 300,000 tested, 0.81% active;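 active = inhibition above the mean of all tested compounds plus 3 SD, set per screening campaign, cut at about 24% in these data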;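 also: plate controls were DMSO alone for no effect and ferristatin control at 100 nM for full effect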
HNF4A DNA FP = change in binding of human HNF4 alpha to DNA; 360,000 tested, 0.3% active; P41235; activity change, % at 10 µM; HNF4a-FITC DNA binding, fluorescence polarization, 1 h; in the data active = activity change above about 30%, passing the limit was not always enough
IDE cell inh = cellular human IDE inhibition; inhibition, % at 5.59 µM; HEK cells, FAbetaB cleavage, fluorescence polarization; P14735; AID 434962; 320,000 tested, 0.41% active;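 active = percent inhibition above the average of all tested compounds plus 3 SD, set per screening campaign, cut at about 16% in these data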;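 also: IDE supplied by intact live HEK cells; FP after avidin binding of uncleaved biotin substrate so inhibition keeps polarization high; 0% = DMSO wells and 100% = 60 µM reference IDE inhibitor Ii1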
caTPT1 confirm = confirmation of Candida albicans TPT1 inhibitors. shares compounds with TPT1 inh. recombinant caTPT1, fluorescence polarization, RNase T1 coupled. inhibition, % at 5 µM. 2,400 tested, 74% active. AID 2149;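 active = inhibition above the primary screen limit, the mean inhibition of all tested compounds plus 3 SD, cut at about 25% in these data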
RNase T1 counter = counter-screen for TPT1 inhibitors: inhibitors of Aspergillus oryzae RNase T1. shares compounds with TPT1 inh. RNase T1 cleavage, fluorescence polarization, 1536-well. inhibition, % at 5 µM. 2,400 tested, 83% active;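 active = inhibition above the solvent-only control well mean plus 3 SD, limit set per screening run, cut at about 23% in these data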;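 also: plate controls were DMSO wells with enzyme for no effect and wells without RNase T1 for full effect; inhibitors block cleavage so intact labeled substrate keeps polarization high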
Target sequence (P00651 whole entry, looked up): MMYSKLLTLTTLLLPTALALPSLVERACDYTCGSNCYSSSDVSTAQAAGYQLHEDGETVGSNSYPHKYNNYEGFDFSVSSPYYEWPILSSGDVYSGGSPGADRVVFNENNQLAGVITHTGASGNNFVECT
Starred values were filed as active, the others as inactive; · = not tested or not shown. Only some compounds are listed: those with a hit (about 1.4% of all), similar ones and a draw of the others.

SMILES	CSN deneddyl inh	IDE cell activ	TPT1 inh	HNF4A DNA FP	IDE cell inh	caTPT1 confirm	RNase T1 counter
CCN(CC)c1cccc(OCC(=O)N(C)CCC#N)c1	18	0	43*	32	-2	41*	51*
CCOc1cc(/C=C2/C(=O)NN(c3cccc(Cl)c3)C2=O)ccc1O	7	3	43*	2	1	66*	84*
Cc1cccc(C(=O)N2CCNC(=O)C2CC(=O)Nc2cccc(Cl)c2)c1 (stereo not drawn)	0	-1	24*	1	0	-2	3
COc1cccc(C(=O)Nc2cccc(-c3nnc(-c4ccco4)o3)c2)c1	7	-15	1	4	3	·	·
Cc1ccc(C(C)C)c(OCC(O)CN2CCc3ccccc3C2)c1 (stereo not drawn)	2	-3	-2	-3	-2	·	·
NC(=S)N/N=C/c1ccc(-c2ccc([N+](=O)[O-])cc2)o1	3	-4	27*	6	-1	36*	47*
COc1ccc(NC(=O)c2cc(-c3sc(NC(=O)c4ccccc4)nc3C)n(-c3ccc(Br)cc3)n2)cc1	-4	·	·	-2	·	·	·
CCOC(=O)/C=C1\SCC(=O)N1Cc1nnc(-c2ccccc2Br)o1	17	-1	31*	31	6	31*	40*
COc1ccc(-c2cc(=Nc3c(C)n(C)n(-c4ccccc4)c3=O)c3ccccc3o2)cc1	6	6	-2	0	8	·	·
Cc1ccccc1C(=O)N1CCN(c2ccc(NC(=O)c3cccnc3Cl)cc2)CC1	8	7	94*	4	6	5	5
COc1cc(/C=C2/C(=O)NN(c3cccc(Cl)c3)C2=O)cc(OC)c1O	28	-18	124*	-1	6	151*	150*
O=C(COC(=O)c1ccccc1[N+](=O)[O-])Nc1nnc(-c2ccccc2)o1	-2	4	-2	1	-2	·	·
CCOC(=O)CC1(C)Oc2cc(Cl)ccc2N1S(=O)(=O)c1ccc(C)cc1 (stereo not drawn)	0	·	·	-2	·	·	·
O=C(CSC1=N/C(=C/c2ccco2)C(=O)N1c1ccc(OC(F)F)cc1)NC1CCS(=O)(=O)C1 (stereo not drawn)	3	-1	28*	24	3	26*	34*
O=C(Nc1ccc(Cl)cc1)c1csc(Cc2ccccc2)n1	-1	5	-2	3	-1	·	·
CN(C)S(=O)(=O)c1cccc(C(=O)Nc2ccc(Cl)cn2)c1	0	5	27*	5	-1	8	8
O=C(Nc1ccc(F)cc1)N1CCN(c2nc3ccccc3s2)CC1	-3	-7	-2	1	12	·	·
CCN=C1SC(C(=O)Nc2cccc(Cl)c2)CC(=O)N1CC (stereo not drawn)	0	-2	2	-2	-8	·	·
CC1CCCCC1NC(=O)COC(=O)c1c2c(nc3ccccc13)/C(=C/c1ccco1)CC2 (stereo not drawn)	25	-6	33*	-35	1	29*	41*
N#Cc1c(C(F)(F)F)cc(-c2ccccc2)nc1SCc1nc(N)nc(N2CCOCC2)n1	60*	2	46*	29	10	56*	60*
COC(=O)c1cc(NC(=O)c2ccccc2)c(=O)oc1C/C=N\OCc1ccc(Cl)cc1Cl	16	3	31*	24	4	28*	36*
N#CC1=C(N)Oc2cc(N)ccc2C1c1ccc(F)cc1 (stereo not drawn)	4	2	1	0	2	·	·
O=C(O)CCC1C(=O)NC(=O)CC1c1ccccc1 (stereo not drawn)	3	·	·	-3	·	·	·
CCOC(=O)c1cc(C#N)c(SCC(N)=O)[nH]c1=O	-3	0	32*	-16	-4	40*	50*
COC(=O)c1ccc(-c2sc3nc(N4CCOCC4)c4c(c3c2N)CCCC4)o1	·	·	58*	·	2	57*	68*
SMILES	CSN deneddyl inh	IDE cell activ	TPT1 inh	HNF4A DNA FP	IDE cell inh	caTPT1 confirm	RNase T1 counter
Cc1ccnc(N/C=C(\C#N)c2nc(-c3cccc(Br)c3)cs2)c1	-72	-34	30*	-13	8	26*	40*
O=[N+]([O-])c1ccc(-c2ccc(/C=N/Nc3nc(NCc4ccccc4)nc(N4CCOCC4)n3)o2)cc1	25	-1	87*	36	3	89*	93*
Cc1ccsc1C1CC(=O)OC2=C1C(=O)CC(C)(C)C2 (stereo not drawn)	·	·	109*	·	-2	6	11
CCN=C1S/C(=C\c2ccc(O)c(OCC)c2)C(=O)N1CC	-4	-9	1	3	5	·	·
O=C(OCc1ccccc1)N1Cc2ccnnc2CC1c1ccccc1Br (stereo not drawn)	-4	·	·	6	·	·	·
CCN1CC2=C(OC(N)=C(C#N)C2c2cccs2)/C(=C/c2cccs2)C1 (stereo not drawn)	18	0	34*	10	11	25*	36*
CCOC(=O)Cn1cnc2sc3c(c2c1=O)CCC3	4	1	36*	0	-2	15	23*
CC(C)(C)N1C(=O)c2ccccc2NC(=O)C1C(=O)NCCOc1ccccc1 (stereo not drawn)	1	·	·	2	·	·	·
Cn1cccc1/C=C1/SC(=S)N(CC(=O)O)C1=O	50*	-2	89*	81*	4	110*	120*
COc1ccc(C(=O)/C=C2\Sc3ccccc3N2C)cc1	-10	·	2	-1	-7	·	·
COc1ccc(/C=C(\C#N)C(=O)C(C)(C)n2cncn2)cc1	1	0	33*	5	7	3	4
COC(=O)[C@]12CCCCC=C1N(Cc1ccc3c(c1)OCO3)C(=O)[C@H](CC(=O)N1CCSCC1)C2	-2	·	·	0	·	·	·
Cn1cccc1C(=O)/C(C#N)=C/c1ccc(F)cc1	29	-11	53*	21	5	80*	96*
CC(C)NC(=O)C1(C)CN(S(C)(=O)=O)CC(=O)N1Cc1ccco1 (stereo not drawn)	-2	·	·	0	·	·	·
CC(C)Oc1ccc(CN2CCCC(CO)(Cc3ccccc3)C2)cc1CO (stereo not drawn)	0	2	-2	3	2	·	·
Cc1ccc2c(-c3csc(N)n3)c[nH]c2c1	·	·	26*	·	8	15	27*
Cn1c(SCCOc2cccc(Cl)c2)nnc1-c1ccncc1	-1	-12	-3	-2	7	·	·
CN1CCc2c(sc3nc(NN)n(Cc4ccccc4)c(=O)c23)C1	11	7	38*	22	-5	46*	54*
CCCc1nc2c3ccccc3ccn2c1CC1CCCCC1	4	·	·	-1	·	·	·
Cc1cc(C)c2nc(NNC(=O)c3ccc(S(=O)(=O)N4CCc5ccccc5C4)cc3)sc2c1	6	-2	-1	-1	-1	·	·
O=C(C1=C(O)C(=O)N(CCN2CCOCC2)C1c1cccs1)c1cc2ccccc2o1 (stereo not drawn)	0	0	55*	5	-1	7	14
CC(C)NC(=O)C1(C#N)C=C1c1ccccc1 (stereo not drawn)	2	·	·	2	·	·	·
Cc1ccc(C)n1-c1cccc(C(=O)Nc2ccccc2)c1	4	8	38*	1	3	40*	50*
N#CC1=C(N)SC(N)=C(C#N)C1c1ccc([N+](=O)[O-])cc1	26	-4	40*	20	1	7	9

Compound activity as filed in PubChem.
